The nature of data set [1]: Prodrug release in doxorubicin-resistant human HT-29 cells assessed as increase in NO level by measuring plasma membrane associated MRP1/BCRP nitration mediated drug uptake at 5 uM incubated for 24 hrs by spectrofluorometric analysis. The format is ADME, cell membranes. The note with it: ht-29, 24 h. The essentials: (§1)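 Cells 24 h with 5 µmol/L compound; DOXO in whole-cell lysates measured fluorimetrically (ex 475/em 553 nm), cell-free blank subtracted, converted to nmol DOXO/mg protein by calibration curve. Triplicate, mean ± SD.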

For data set [2], the system named is HT-29. The experiment in a line: Cytotoxicity against doxorubicin-resistant human HT-29 cells assessed as LDH release at 5 uM incubated for 24 hrs. The format is functional, cell-based. A digest of the protocol: (§2)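 Extracellular medium spun 12,000 × g 5 min; cells detached, sonicated in 82.3 mmol/L triethanolamine phosphate-HCl pH 7.6. LDH activity read in medium and lysate at 340 nm over 6 min, as µmol NADH oxidized/min/dish; extracellular LDH given as % of total dish activity. Compounds from DMSO stock, 5 µM final, 1% DMSO; controls 1% DMSO. Triplicate, mean ± SD.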
On the technique in general: LDH leaks from cells whose membrane has failed.

Data set [3] relates to H9c2. Kind of data set: Cardiotoxicity against rat H9c2 cells assessed as LDH release at 5 uM incubated for 24 hrs. The format is toxicity, cell-based. Particulars: h9c2, 24 h. A digest of the protocol:
as §2

The subject of data set [4] is HT-29. Kind of data set: Cytotoxicity against human HT-29 cells assessed as LDH release at 5 uM incubated for 24 hrs. The format is functional, cell-based. The essentials: as §2
For data set [5], the system named is HT-29. Kind of data set: Induction of apoptosis in doxorubicin-resistant human HT29 cells assessed as activation of caspase 3 using DEVD-AMC substrate at 5 uM incubated for 24 hrs by fluorescence based assay. The data set is classed as functional, cell-based. The essentials:
(§3)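 Cells 24 h in 5 µmol/L compound or fresh medium, lysed in HEPES/KOH buffer pH 7.5. 20 µg lysate incubated 1 h at 37°C with 20 µmol/L LEHD-AMC (caspase 9) or DEVD-AMC (caspase 3) in HEPES/CHAPS/sucrose/DTT buffer pH 7.5. Stopped with ice-cold 0.1% TCA; AMC fluorescence ex 380/em 460 nm, converted to nmol AMC/µg protein via AMC standards. Triplicate.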

Data set [6] in a line: Prodrug release in human HT-29 cells assessed as increase in NO level by measuring plasma membrane associated MRP1/BCRP nitration mediated drug uptake at 5 uM incubated for 24 hrs by spectrofluorometric analysis. The format is ADME, cell membranes. Particulars: ht-29, 24 h. A digest of the protocol: as §1
Data set [7] can be described thus: Prodrug release in human HT-29 cells assessed as increase in NO level by measuring induction of P-glycoprotein nitration in mitochondria at 5 uM incubated for 24 hrs by western blot analysis. Particulars: ht-29, 24 h. The essentials:
(§4)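 Cells 24 h with 5 µmol/L compound. Mitochondrial extracts, 10 µg protein, run on SDS-PAGE and probed for Pgp, porin as loading control; nitration detected by Western blot with peroxidase secondary and chemiluminescence. Representative of three experiments.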
(Immunoblotting shows a protein as a band on a membrane.)

Data set [8] in a line: Prodrug release in doxrubicin-resistant human HT-29 cells assessed as increase in NO level by measuring induction of P-glycoprotein nitration in mitochondria at 5 uM incubated for 24 hrs by western blot analysis. The note with it: ht-29, 24 h. A digest of the protocol: as §4
Data set [9] concerns HT-29. The experiment in a line: Upregulation of iNOS protein expression in human HT-29 cells. The data set is classed as functional, cell-based. A digest of the protocol: (§5)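 HT29 and HT29/dx cells incubated 24 h with compound or fresh medium; lysed in MLB buffer pH 7.5, sonicated, centrifuged 13,000 x g 10 min 4°C; iNOS detected in whole-cell lysate by Western blotting.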

Data set [10] is described as follows: Prodrug release in human HT-29 cells assessed as increase in NO level by measuring mitochondria associated MRP1/BCRP/P-gp nitration mediated drug uptake at 5 uM incubated for 24 hrs by spectrofluorometric analysis. The data set is classed as ADME. Particulars: ht-29, 24 h. A digest of the protocol: (§6)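 Cells 24 h with 5 µmol/L compound; mitochondrial fractions isolated (porin check by immunoblot), DOXO measured fluorimetrically (ex 475/em 553 nm) with blank subtraction and calibration curve; expressed as nmol DOXO/mg mitochondrial protein. Triplicate, mean ± SD.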

A short description of data set [11]: Prodrug release in doxorubicin-resistant human HT-29 cells assessed as increase in NO level by measuring nitrite release at 5 uM incubated for 24 hrs by spectrophotometric analysis. The note with it: ht-29, 24 h. The format is ADME, cell-based. A digest of the protocol: (§7)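 After 24 h culture with 5 µmol/L compound, medium mixed 1:1 with Griess reagent, 10 min 37°C in dark, absorbance 540 nm. Cell-free blank subtracted; nitrite expressed as nmol/mg cell protein. HT29/dx maintained in 200 nmol/L DOXO. Triplicate, mean ± SD (n = 3).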

Data set [12] deals with HT-29. Kind of data set: Upregulation of iNOS protein expression in doxorubicin-resistant human HT-29 cells. The format is functional, cell-based. The essentials:
as §5

Data set [13] can be described thus: Prodrug release in human HT-29 cells assessed as increase in NO level by measuring nitrite release at 5 uM incubated for 24 hrs by spectrophotometric analysis. The format is ADME, cell-based. The note with it: ht-29, 24 h. A digest of the protocol: as §7
The test system of data set [14] is HT-29. The experiment in a line: Induction of apoptosis in doxorubicin-resistant human HT29 cells assessed as activation of caspase 9 using LEHD-AMC substrate at 5 uM incubated for 24 hrs by fluorescence based assay. The format is functional, cell-based. A digest of the protocol:
as §3

Data set [15] deals with HT-29. The experiment in a line: Induction of apoptosis in human HT29 cells assessed as activation of caspase 3 using DEVD-AMC substrate at 5 uM incubated for 24 hrs by fluorescence based assay. The data set is classed as functional, cell-based. A digest of the protocol: as §3
The test system of data set [16] is HT-29. The experiment in a line: Induction of apoptosis in human HT29 cells assessed as activation of caspase 9 using LEHD-AMC substrate at 5 uM incubated for 24 hrs by fluorescence based assay. The data set is classed as functional, cell-based. The essentials:
as §3

The nature of data set [17]: Prodrug release in doxorubicin-resistant human HT-29 cells assessed as increase in NO level by measuring mitochondria associated MRP1/BCRP/P-gp nitration mediated drug uptake at 5 uM incubated for 24 hrs by spectrofluorometric analysis. Particulars: ht-29, 24 h. The data set is classed as ADME. A digest of the protocol: as §6
Data set [18] can be described thus: Prodrug release in doxorubicin-resistant human HT-29 cells assessed as increase in NO level by measuring induction of P-glycoprotein nitration in plasma membrane at 5 uM incubated for 24 hrs by western blot analysis. The data set is classed as cell membranes, Cell membrane. Particulars: ht-29, 24 h. The essentials:
(§8)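 Cells 24 h with 5 µmol/L compound. Plasma-membrane proteins isolated by surface biotinylation, 50 µg run on SDS-PAGE, probed for Pgp with pancadherin loading control; nitration detected by Western blot, peroxidase secondary and chemiluminescence. Representative of three experiments.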

The nature of data set [19]: Stability of the compound assessed as human serum esterase-mediated compound hydrolysis by measuring half life at 100 uM by RP-HPLC analysis. The format is ADME, cell-free. The essentials: (§9)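 Compound from 10 mM DMSO stock added to human male AB serum preheated to 37 °C, 100 µM final, incubated at 37 ± 0.5 °C. Aliquots deproteinized with acetonitrile/0.1% HCOOH, centrifuged, filtered. Parent and degradation products quantified by RP-HPLC (234 and 480 nm) against 1–100 µM calibration. At least triplicate.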

A short description of data set [20]: Prodrug release in human HT-29 cells assessed as increase in NO level by measuring induction of P-glycoprotein nitration in plasma membrane at 5 uM incubated for 24 hrs by western blot analysis. The format is cell membranes, Cell membrane. Particulars: ht-29, 24 h. The essentials:
as §8

A short description of data set [21]: Stability of the compound assessed as human serum esterase-mediated compound hydrolysis by measuring parent compound remaining at 100 uM measured after 24 hrs by RP-HPLC analysis. Particulars: read-out: Stabilty. The format is ADME, cell-free. A digest of the protocol:
as §9

Active and inactive are the calls of the source.

As usually defined, the half-life is the time needed for the level to fall by half in the phase considered.

For `COc1cccc2c1C(=O)c1c(O)c3c(c(O)c1C2=O)C[C@@](O)(C(=O)COC(=O)C(C)(C)CO[N+](=O)[O-])C[C@@H]3O[C@H]1C[C@H](N)[C@H](O)[C@H](C)O1.Cl`, the Drug uptake result in [1], in data set [6], in [10] and in [17] was “Active” throughout. The outcome in [2], in [4], in [5], in data set [9], in data set [12] and in [14] was Active. For the same molecule, the outcome in data set [15] and in [16] was Active. For the same molecule, the Activity entry is “Non-Toxic” in data set [3]; “Active” in data set [7]; “Active” in data set [8]; “Not Active” in data set [18]; “Not Active” in data set [20]. For the same molecule, the Drug metabolism result in [11] and in data set [13] was “Metabolite_Detected” in each case. Besides, in data set [19], the half-life at 100 µM was 21.7 h.
As to `COc1cccc2c1C(=O)c1c(O)c3c(c(O)c1C2=O)C[C@@](O)(C(=O)COC(=O)c1ccc(Oc2no[n+]([O-])c2S(=O)(=O)c2ccccc2)cc1)C[C@@H]3O[C@H]1C[C@H](N)[C@H](O)[C@H](C)O1.Cl`, the result in data set [2], in data set [4], in data set [5], in data set [9], in [12] and in data set [14] was Active. Moreover, the result in data set [15] and in data set [16] was Active. Also, in data set [3], the Activity result is recorded as “Non-Toxic”. For the same molecule, the remaining at 24 h, 100 µM in data set [21] is 73.5%. Besides, the Drug metabolism result in data set [11] and in data set [13] was “Metabolite_Detected” each time. Moreover, the half-life at 100 µM in data set [19] is > 24 h.

For the origin of these results see ChEMBL document CHEMBL4715702, “Overcoming multidrug resistance by targeting mitochondria with NO-donating doxorubicins” (Bioorg Med Chem, 2016).
